Assay results from different studies.
Compare with care: the assays were run in different laboratories.
Read-out: metabolic stability
Host: human

| Structure (SMILES) | test system | conditions | scaled CLint [mL/min/kg] |
| --- | --- | --- | --- |
| CC(C)(C)n1cc2c(n1)C(O)C(C)(C)C1(CCN(C(=O)c3ccc4[nH]ncc4c3)CC1)O2 (centres unmarked) | liver microsomes |  | 17 |
| O=C1C2N=CN3C(NCc4c(F)ccc5c4CCO5)=NC=C(c4cnc(C(F)(F)F)cc4CN1CC(F)F)C23 (centres unmarked) | liver microsomes | 100 µM, 30 min | 11.4 |
| Cc1cc([C@H]2C[C@H]3[C@@H](CF)SC(N)=N[C@@]3(c3ccc(F)cc3F)CO2)on1 | liver microsomes |  | < 8 |
| Nc1nc(-c2cc(F)cc(NC(=O)Nc3cc(F)cc(-c4c[nH]c(N)n4)c3)c2)c[nH]1 | liver microsomes | 5 µM, pH 7.4 | < 20.8 |
| Cc1ccc(F)c2cc(C(=O)N[C@@H]3CCC[C@H](N4CCOCC4)C3)[nH]c12 | hepatocytes | 0.5 µM, 2 h | 75 |
| Nc1nc(-c2ccc(NC(=O)Nc3cccc(-c4c[nH]c(N)n4)c3F)cc2F)c[nH]1 | liver microsomes | 5 µM, pH 7.4 | < 20.8 |
| Cc1coc([C@H]2C[C@H]3CSC(N)=N[C@@]3(c3ccc(F)cc3F)CO2)n1 | liver microsomes |  | 69.6 |
| Cc1ccc(F)c2cc(C(=O)N[C@@H]3CCC[C@H](N4CCN(C)C(=O)C4)C3)[nH]c12 | hepatocytes | 0.5 µM, 2 h | 23.7 |
| NC1=N[C@@]2(c3ccc(F)cc3F)CO[C@@H](c3ncco3)C[C@H]2CS1 | liver microsomes |  | < 8.7 |
| CC(=O)Nc1cc(Nc2cc(NC3CC3)n3ncc(C#N)c3n2)ccc1N(C)C[C@@H]1CCCN1 | hepatocytes | 1 µM, serum-free | 0.8 |
| O=C1NCCc2nc(OCc3cccc(F)c3)ccc21 | liver microsomes |  | 25 |
| Cc1cc([C@H]2C[C@H]3CSC(N)=N[C@@]3(c3ccc(F)cc3F)CO2)on1 | liver microsomes |  | 55.2 |
| Cc1cc(NC(=O)Cc2ccc(F)c(C#N)c2)n(CC2CCCCC2)n1 | liver microsomes |  | 648 |
| Cc1cc([C@H]2C[C@H]3[C@@H](C)SC(N)=N[C@@]3(c3ccc(F)cc3F)CO2)on1 | liver microsomes |  | < 8 |
| O=C(Nc1ccc(N2C(=O)c3cccc(Cl)c3C2=O)c(Cl)c1)c1ncccc1Cl | liver microsomes | 1 µM, pH 7.4 | 17.2 |
| CC(C)N1Cc2cc(C(F)(F)F)ncc2C2=CN=C(NCc3c(F)ccc4c3CCO4)N3C=NC(C1=O)C23 (centres unmarked) | liver microsomes | 100 µM, 30 min | 5.65 |
| CCCN(C)Cc1cc(-c2[nH]c3cccc(F)c3c(=O)c2C)ccc1Cc1ccc(OC(F)(F)F)cc1 | liver microsomes |  | 1040 |
| Nc1nc(-c2ccc(NC(=O)c3ccc(Cl)c(Cl)c3)cc2F)c[nH]1 | liver microsomes | 5 µM, 1 h, pH 7.4 | 10.9 |
| O=C1c2ccc(OCc3cccc(F)c3)nc2CCN1c1ccc(F)cn1 | liver microsomes |  | 18 |
| Cc1ccc(F)c2cc(C(=O)N[C@@H]3CCC[C@H](c4ccncc4)C3)[nH]c12 | hepatocytes | 0.5 µM, 2 h | 32.3 |
